High-throughput results deposited in PubChem by several laboratories.
Neddylation inh: blocks human cullin neddylation; TR-FRET cullin neddylation, biochemical; inhibition, % at 25 µM; actives 0.58% (n = 360,000); in the data active means inhibition above about 36%
Target sequence (P61081 whole entry, looked up): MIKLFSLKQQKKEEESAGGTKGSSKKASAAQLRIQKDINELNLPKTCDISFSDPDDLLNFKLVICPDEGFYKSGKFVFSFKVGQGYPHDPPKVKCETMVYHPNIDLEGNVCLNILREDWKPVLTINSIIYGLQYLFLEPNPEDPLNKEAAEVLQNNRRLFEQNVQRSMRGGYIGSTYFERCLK
Target sequence (Q13564 whole entry, looked up): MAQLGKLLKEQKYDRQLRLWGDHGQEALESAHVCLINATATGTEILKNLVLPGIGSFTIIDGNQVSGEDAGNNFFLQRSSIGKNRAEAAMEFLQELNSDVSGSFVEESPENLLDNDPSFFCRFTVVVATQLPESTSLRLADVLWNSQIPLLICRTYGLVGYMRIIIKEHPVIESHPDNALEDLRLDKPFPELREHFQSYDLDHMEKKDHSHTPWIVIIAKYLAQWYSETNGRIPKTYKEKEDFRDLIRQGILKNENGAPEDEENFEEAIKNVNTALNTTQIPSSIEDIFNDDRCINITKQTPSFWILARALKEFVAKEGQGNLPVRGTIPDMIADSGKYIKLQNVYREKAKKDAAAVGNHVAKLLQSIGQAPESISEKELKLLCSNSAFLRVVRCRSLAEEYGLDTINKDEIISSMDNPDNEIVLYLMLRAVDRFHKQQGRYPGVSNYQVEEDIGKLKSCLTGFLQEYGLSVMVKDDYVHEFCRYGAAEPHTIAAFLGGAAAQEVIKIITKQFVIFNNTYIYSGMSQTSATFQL
Arr AP2 block: blocks beta-arrestin peptide binding to AP2 adaptin | FITC-arrestin peptide / GST-AP2 beads, flow cytometry; AP2 beta2 appendage carries R879A mutation | AID 504490 | actives 0.31% (n = 340,000) | inhibition, % at 10 µM;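 active means inhibition above a set limit, near 3 SD of compounds lacking own fluorescence, cut at about 54% in these data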
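Material – GST-tagged AP2 beta2-adaptin appendage (R879A) on 4 µm glutathione beads · Probe or stimulus – fluorescein-tagged arrestin peptide at 50 nM final · Timing – 12 min plus 1 h, RT · Detection – bead flow cytometry, FITC channel · Read-out basis – inhibition as reduced fluorescein signal on beads, percent · Medium – PBS plus Tween 20 (0.05%) and BSA (0.1%)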
Efflux pump inh: inhibitors of Candida antifungal efflux pumps expressed in yeast; S. cerevisiae Candida pump triplex, Nile Red efflux; inhibition, % at 10 µM; actives 0.44% (n = 330,000); AID 485275;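 active means plate passing quality check with inhibition over a set limit, or well fluorescence over plate mean plus 4 SD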;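 further: Nile Red retained in pooled yeast measured as flow cytometry median fluorescence; higher means more Nile Red kept so more efflux inhibition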
DSG3 Ab inh: inhibitors of pemphigus antibody binding to human desmoglein-3; P32926; DSG3-coupled beads, scFv-anti-DSG3-GFP binding, flow cytometry; active compounds read low; binding (percent of control), % at 10 µM; actives 0.48% (n = 310,000);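 active means binding more than 3 SD below its plate's average and above zero; inconclusive means below that plate limit but binding exactly zero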;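 further: hits lower antibody fragment binding to DSG3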
Yeast cmpd fluor: flagged as fluorescent in efflux inhibitor counter-screen. S. cerevisiae AD/pABC3, compound fluorescence, flow cytometry. fluorescence ratio to DMSO, % at 10 µM. shares compounds with Efflux pump inh. actives 4% (n = 1,700);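 active means fluorescence ratio to DMSO above its plate's cutoff, the plate mean ratio plus 5 SD, cut at about 210% in these data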;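 further: unstained yeast with no Nile Red so the signal is compound autofluorescence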
Mdr1 pump inh: inhibitors of Candida albicans Mdr1 efflux pump; actives 1% (n = 1,700); S. cerevisiae AD/CaMDR1, Nile Red efflux, flow cytometry; shares compounds with Efflux pump inh; inhibition, % at 10 µM; AID 588518; in the data active means inhibition above about 26%;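 further: higher means more Nile Red retained so more efflux inhibition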
CaCdr2 efflux inh: inhibitors of Candida albicans Cdr2 efflux pump. shares compounds with Efflux pump inh. S. cerevisiae AD/CaCDR2, Nile Red retention, flow cytometry. actives 4% (n = 1,700). Nile Red retention ratio vs DMSO, % at 10 µM; in the data active means Nile Red retention ratio vs DMSO above about 190%;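 further: higher ratio means more blocking of Cdr2 efflux of the dye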
Cdr1 pump inh: blocks the Candida albicans Cdr1 efflux pump in yeast | shares compounds with Efflux pump inh | inhibition, % at 10 µM | AID 588522 | S. cerevisiae AD/CaCDR1, Nile Red efflux, flow cytometry | actives 1% (n = 1,700);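 active means inhibition above the screen-wide mean plus twice its standard deviation, cut at about 32% in these data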
Hits are given with their value; - = inactive; ? = inconclusive; . = no result shown; + = active, no number. Sampled rows, rich in hits. Any-hit rate of the full collection: about 1.7%.

SMILES	Neddylation inh	Arr AP2 block	Efflux pump inh	DSG3 Ab inh	Yeast cmpd fluor	Mdr1 pump inh	CaCdr2 efflux inh	Cdr1 pump inh
CCC(=O)N(C)CCc1cc2c(c(OC)c1/C=N/NC(=O)[C@H]1C[C@@H]1c1ccccc1)OCO2	-	-	3.5	.	-	-	-	-
COc1ccc(-n2c(SCC(=O)Nc3ncc(Cl)cc3Cl)nc3ccccc32)cc1	.	.	0.8	.	-	-	-	-
COc1ccc(/C=C/c2cccc[n+]2C)c(O)c1	-	-	-	-	.	.	.	.
Cc1ccc(Cn2nnc3c(=O)[nH]c(C4CCN(S(=O)(=O)c5ccccc5)CC4)nc32)cc1	-	-	-	-	-	-	-	-
COc1ccccc1CC(=O)Nc1ccc2c(C)cc(=O)oc2c1	.	-	-	-	.	.	.	.
CCOc1cc(/C=C2\SC(=Nc3ccccc3)N(c3ccccc3)C2=O)ccc1OCC(=O)O	-	-	6.4	.	-	-	-	-
CCCCOc1ccc(C2NC(=O)NC(C)=C2C(C)=O)cc1OCC (centres undefined)	-	-	-	-	.	.	.	.
COC(=O)[C@@]12C[C@@H](CC(=O)NCc3ccc(OC)c(OC)c3)C(=O)N(Cc3ccco3)C1=CCC(C)(C)C2	-	.	.	.	.	.	.	.
COCc1nnc(NC(=O)COc2ccc3c(c2)OCO3)s1	-	-	-	?	.	.	.	.
COc1cc(/C=C2\SC(=S)N(Nc3ncc(C(F)(F)F)cc3Cl)C2=O)ccc1O	-	-	-	-	478	-	-	-
CCCSc1nnc(-c2c[nH]c3ccccc23)n1C	-	-	0.5	-	-	-	-	-
COc1ccc(/C=C/C(=O)OCC(=O)NC2CC2)c(OC)c1	-	-	-	-	.	.	.	.
Cc1cc(C)c2nc(-n3nc(C)cc3N)cc(C)c2c1	-	-	2.0	-	-	-	-	-
Cc1ccc2[nH]c(C)c(CCNC(=O)c3c(N)no[n+]3[O-])c2c1	-	-	-	-	.	.	.	.
O=C(CSc1nnc(NC(=O)c2ccccc2F)s1)NCC1CCCO1 (centres undefined)	-	-	-	-	.	.	.	.
CCc1ccc(C(C(=O)NC2CCCC2)N(CCOC)C(=O)CCC(=O)Nc2cc(C)on2)cc1 (centres undefined)	-	-	-	.	.	.	.	.
O=c1[nH]c(C2CCN(S(=O)(=O)c3ccccc3C(F)(F)F)CC2)nc2c1nnn2Cc1ccccc1	-	-	3.1	-	-	-	-	-
COc1ccc(N2C(=O)CCC(C(=O)NCCCN3CCC(C)CC3)C2c2ccc(OC)c(OC)c2)cc1 (centres undefined)	-	-	-	-	.	.	.	.
CC(C)C(O)(C#CCN1CCCCC1)C(C)C	-	-	14	-	-	-	-	-
Cc1cc(NS(=O)(=O)c2ccc(NC(=O)C(CC(C)C)N3C(=O)c4ccccc4C3=O)cc2)nc(C)n1 (centres undefined)	-	-	0.9	-	-	-	-	-
Cc1ccc(C(=O)Oc2ccc(-c3nnco3)cc2)o1	-	-	-	-	.	.	.	.
COc1ccc2c(/C=C/c3cc[n+](C)cc3)c[nH]c2c1	-	-	9.1	-	+	-	256	-
CC(C)C(NC(=S)NCc1ccccc1)C(=O)O (centres undefined)	-	-	-	-	.	.	.	.
CN(C)CCNS(=O)(=O)c1ccc(N2CCN(c3ccc(F)cc3)CC2)c([N+](=O)[O-])c1	-	-	11.4	-	-	-	-	-
O=C(Oc1c(-c2ccccc2)c(=O)n2c3c(cccc13)CC2)c1ccc(Cl)cc1	-	-	-	.	-	-	-	-
SMILES	Neddylation inh	Arr AP2 block	Efflux pump inh	DSG3 Ab inh	Yeast cmpd fluor	Mdr1 pump inh	CaCdr2 efflux inh	Cdr1 pump inh
Cc1ccc(S(=O)(=O)c2cc3c(=O)n4ccccc4nc3n(CCc3ccccc3)c2=N)cc1	-	-	0.4	-	-	-	-	-
COc1ccccc1-c1nc(C(N)=O)c2[nH]c(=O)n(-c3cccc(C)c3)c2n1	-	-	0.4	-	-	-	-	-
Cc1ccc(-c2nnc(Nc3ccc4c(c3)OCO4)c3ccccc23)cc1S(=O)(=O)NCCO	-	-	13	-	-	-	-	-
CC(=O)c1cccc(NC(=O)c2ccc(-n3cncn3)c3ccoc23)c1	-	.	.	.	.	.	.	.
CCOc1ccccc1OCC(=O)Nc1nnc(COC)s1	-	-	-	-	-	-	-	-
Cc1cc(C)n2c(Br)c(CSc3nc4ccccc4s3)nc2n1	-	-	8.0	-	-	-	-	-
CCc1ccc2[nH]c3nc(N/N=C/c4ccc(O)cc4O)nnc3c2c1	-	-	-	-	.	.	.	.
CCCCn1nnnc1C(c1cc2ccccc2o1)N1CCOCC1 (centres undefined)	-	.	.	.	.	.	.	.
CCOC(=O)c1cnc(SC)nc1Oc1cccc(NC(=O)c2ccc(Cl)cc2)c1	-	-	1.5	-	-	-	-	-
COc1ccc(S(=O)(=O)N(C)C[C@H]2Oc3c(NC(=O)C4CC4)cccc3C(=O)N([C@H](C)CO)C[C@@H]2C)cc1	-	-	-	-	.	.	.	.
O=C(COC(=O)c1ccc(S(=O)(=O)N2CCCCC2)cc1)NCc1ccco1	-	-	1.6	-	-	-	-	-
O=C(O)CN1C(=O)NC2NC(=O)NC21 (centres undefined)	-	-	-	-	.	.	.	.
CCc1nnc(NC(=O)COc2ccc3ccccc3c2)s1	-	-	-	?	-	-	-	-
NC(=O)[C@@H]1CCCNc2c(I)cc([N+](=O)[O-])cc2C(=O)N[C@@H](Cc2ccccc2)C(=O)N[C@@H](Cc2cnc[nH]2)C(=O)N1	-	-	-	-	.	.	.	.
C=C(C)c1cccc(C(C)(C)NC(=O)Nn2cnnc2)c1	-	-	-	-	.	.	.	.
CC(C)OC(=O)c1ccc(COC(=O)c2cccc(-c3nnc(-c4ccccc4)o3)c2)cc1	-	-	7.6	-	-	-	-	-
CCCc1c(C(=O)N/N=C/c2ccc(OCc3ccccc3)cc2)nnn1-c1nonc1N	-	.	.	-	.	.	.	.
Cn1cc(CN2CCCC(C(=O)c3cc(F)ccc3F)C2)c2ccccc21 (centres undefined)	-	-	-	-	.	.	.	.
Cc1ccccc1S(=O)(=O)Nc1ncnc2scc(-c3ccccc3)c12	-	-	11.4	-	-	-	-	-
NC(=O)c1nc(-c2cccs2)nc2c1[nH]c(=O)n2-c1ccc(F)cc1	-	-	-	-	-	-	-	-
O=C(NCc1ccc(Cl)cc1)N1CCc2ccccc2C1	-	-	1.3	.	-	-	-	-
COCCNC(=O)Cn1nc(-c2ccccc2C)ccc1=O	-	-	-	-	.	.	.	.
CCn1c(-c2csc(-c3ccc(Cl)cc3)n2)n[nH]c1=S	-	-	-	-	.	.	.	.
COc1cc2cc(CN(CCc3ccccc3C)C(=S)NCCCN(C)C)c(=O)[nH]c2cc1OC	-	-	8.9	-	-	-	-	-
COc1ccc(S(=O)(=O)N2CCOC2CNC(=O)C(=O)NCCCN2CCOCC2)cc1 (centres undefined)	-	-	-	-	.	.	.	.
N#Cc1nc(-c2cccc3ccccc23)oc1NCCN1CCOCC1	.	-	-	-	.	.	.	.
